Assay results published in ChEMBL document CHEMBL5724801, “EUbOPEN Chemogenomics Library - Multiplex” (2024).
Several values for one entry are separate records, joined by “and”; a condition that tells them apart may be missing. Equal entries are not always repeated.

Experiments:
Fibroblast = assay: Multiplex assay against human fibroblast; format: toxicity, cell-based
Method in brief: (§1)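 Values for tubulin, mitochondrial-mass and membrane-permeability phenotypes are per cents of cells with healthy nuclei. These cells were identified by CellPathfinder machine-learning gating of live cells that had been stained at seeding with Hoechst33342, BioTracker Green Microtubule Cytoskeleton Dye, MitoTracker Red and Annexin V Alexa Fluor 680 and imaged on a CQ1 microscope at 37°C and 5% CO2 after compound addition. The gating first set Hoechst high-intensity objects apart from normal cells, then split normal cells into healthy, pyknosed or fragmented nuclei, and pyknosed cells into mitotic or apoptotic.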

U2OS = assay: Multiplex assay against U2OS; format: toxicity, cell-based; settings: human; method in brief: as §1
[1] = 24 h, 10 µM, compound concentration 10 uM
[2] = 48 h, 1 µM, compound concentration 1 uM
[3] = 48 h, 10 µM, compound concentration 10 uM
[4] = 12 h, 1 µM, compound concentration 1 uM
[5] = 12 h, 10 µM, compound concentration 10 uM
[6] = 24 h, 1 µM, compound concentration 1 uM

COc1cc2ncnc(Nc3ccc(Oc4ccccc4)cc3C)c2cc1OC.Cl
Population Healthy Nuclei (%) (Fibroblast; [1]): 59.48% and 79.49% | Population Hoechst High Intensity Objects (%) (Fibroblast; [1]): 0% | Population Membrane Permeable-Phenotype (%) (Fibroblast; [1]): 4.35% and 4.03% | Population Mitochondria Different-Phenotype (%) (Fibroblast; [1]): 25.36% and 23.39% | Population Mitotic Cells (%) (Fibroblast; [1]): 95.65% and 76% | Population Normal (%) (Fibroblast; [1]): 100% | Population Pyknosed Nuclei (%) (Fibroblast; [1]): 19.83% and 8.01% | Population Tubulin-Different-Phenotype (%) (Fibroblast; [1]): 65.22% and 70.16% | Total Cell Count (Fibroblast; [1]): 232 and 312 | Population Apoptotic (%) (Fibroblast; [2]): 14.29% and 18.75% | Population Fragmented Nuclei (%) (Fibroblast; [2]): 14.46% and 12.14% | Population Healthy Nuclei (%) (Fibroblast; [2]): 77.11% and 80.1% | Population Hoechst High Intensity Objects (%) (Fibroblast; [2]): 0% | Population Membrane Permeable-Phenotype (%) (Fibroblast; [2]): 1.04% and 1.21% | Population Mitochondria Different-Phenotype (%) (Fibroblast; [2]): 11.98% and 4.85% | Population Mitotic Cells (%) (Fibroblast; [2]): 85.71% and 81.25% | Population Normal (%) (Fibroblast; [2]): 100% | Population Pyknosed Nuclei (%) (Fibroblast; [2]): 8.43% and 7.77% | Population Tubulin-Different-Phenotype (%) (Fibroblast; [2]): 8.33% and 15.76% | Total Cell Count (Fibroblast; [2]): 249 and 206 | Population Apoptotic (%) (Fibroblast; [3]): 14.29% and 28.57% | Population Fragmented Nuclei (%) (Fibroblast; [3]): 17.05% and 16.67% | Population Healthy Nuclei (%) (Fibroblast; [3]): 78.98% and 81.45% | Population Hoechst High Intensity Objects (%) (Fibroblast; [3]): 0% | Population Membrane Permeable-Phenotype (%) (Fibroblast; [3]): 4.68% and 4.95% | Population Mitochondria Different-Phenotype (%) (Fibroblast; [3]): 11.15% and 6.93% | Population Mitotic Cells (%) (Fibroblast; [3]): 85.71% and 71.43% | Population Normal (%) (Fibroblast; [3]): 100% | Population Pyknosed Nuclei (%) (Fibroblast; [3]): 3.98% and 1.88% | Population Tubulin-Different-Phenotype (%) (Fibroblast; [3]): 51.8% and 63.04% | Total Cell Count (Fibroblast; [3]): 352 and 372 | Population Apoptotic (%) (U2OS; [4]): 43.18% and 56.25% | Population Fragmented Nuclei (%) (U2OS; [4]): 1.46% and 3.77% | Population Healthy Nuclei (%) (U2OS; [4]): 89.4% and 86.16% | Population Hoechst High Intensity Objects (%) (U2OS; [4]): 0% | Population Membrane Permeable-Phenotype (%) (U2OS; [4]): 0.23% and 2.92% | Population Mitochondria Different-Phenotype (%) (U2OS; [4]): 0.47% and 9.49% | Population Mitotic Cells (%) (U2OS; [4]): 56.82% and 43.75% | Population Normal (%) (U2OS; [4]): 100% | Population Pyknosed Nuclei (%) (U2OS; [4]): 9.15% and 10.06% | Population Tubulin-Different-Phenotype (%) (U2OS; [4]): 0.47% and 0.73% | Population Apoptotic (%) (U2OS; [5]): 37.93% and 21.21% | Population Fragmented Nuclei (%) (U2OS; [5]): 2.47% and 2.03% | Population Healthy Nuclei (%) (U2OS; [5]): 81.64% and 75.68% | Population Hoechst High Intensity Objects (%) (U2OS; [5]): 0.27% and 0% | Population Membrane Permeable-Phenotype (%) (U2OS; [5]): 11.74% and 10.71% | Population Mitotic Cells (%) (U2OS; [5]): 62.07% and 78.79% | Population Normal (%) (U2OS; [5]): 99.73% and 100% | Population Pyknosed Nuclei (%) (U2OS; [5]): 15.89% and 22.3% | Population Tubulin-Different-Phenotype (%) (U2OS; [5]): 14.09% and 5.36% | Total Cell Count (U2OS; [5]): 366 and 148 | Population Apoptotic (%) (U2OS; [6]): 41.67% and 39.13% | Population Fragmented Nuclei (%) (U2OS; [6]): 2.08% and 5.24% | Population Healthy Nuclei (%) (U2OS; [6]): 88.99% and 83.81% | Population Hoechst High Intensity Objects (%) (U2OS; [6]): 0% | Population Membrane Permeable-Phenotype (%) (U2OS; [6]): 0.67% and 2.84% | Population Mitochondria Different-Phenotype (%) (U2OS; [6]): 0.67% and 6.25% | Population Mitotic Cells (%) (U2OS; [6]): 58.33% and 60.87% | Population Normal (%) (U2OS; [6]): 100% | Population Pyknosed Nuclei (%) (U2OS; [6]): 8.93% and 10.95% | Population Tubulin-Different-Phenotype (%) (U2OS; [6]): 0.67% and 1.7% | Population Apoptotic (%) (U2OS; [1]): 64.1% and 26.19% | Population Fragmented Nuclei (%) (U2OS; [1]): 3.39% and 3.61% | Population Healthy Nuclei (%) (U2OS; [1]): 79.01% and 71.08% | Population Hoechst High Intensity Objects (%) (U2OS; [1]): 0% | Population Membrane Permeable-Phenotype (%) (U2OS; [1]): 8.57% and 6.78% | Population Mitotic Cells (%) (U2OS; [1]): 35.9% and 73.81% | Population Normal (%) (U2OS; [1]): 100% | Population Pyknosed Nuclei (%) (U2OS; [1]): 17.61% and 25.3% | Population Tubulin-Different-Phenotype (%) (U2OS; [1]): 10.29% and 10.17% | Total Cell Count (U2OS; [1]): 443 and 166 | Population Apoptotic (%) (U2OS; [2]): 42.28% and 50% | Population Fragmented Nuclei (%) (U2OS; [2]): 3.36% and 3.22% | Population Healthy Nuclei (%) (U2OS; [2]): 87.01% and 84.5% | Population Hoechst High Intensity Objects (%) (U2OS; [2]): 0% | Population Membrane Permeable-Phenotype (%) (U2OS; [2]): 0.54% and 2.42% | Population Mitochondria Different-Phenotype (%) (U2OS; [2]): 0% and 6.23% | Population Mitotic Cells (%) (U2OS; [2]): 57.72% and 50% | Population Normal (%) (U2OS; [2]): 100% | Population Pyknosed Nuclei (%) (U2OS; [2]): 9.62% and 12.28% | Population Tubulin-Different-Phenotype (%) (U2OS; [2]): 0.63% and 1.38% | Population Apoptotic (%) (U2OS; [3]): 65.09% and 50% | Population Fragmented Nuclei (%) (U2OS; [3]): 6.98% and 4.76% | Population Healthy Nuclei (%) (U2OS; [3]): 79.05% and 76.19% | Population Hoechst High Intensity Objects (%) (U2OS; [3]): 0% | Population Membrane Permeable-Phenotype (%) (U2OS; [3]): 4.33% and 8.52% | Population Mitotic Cells (%) (U2OS; [3]): 34.91% and 50% | Population Normal (%) (U2OS; [3]): 100% | Population Pyknosed Nuclei (%) (U2OS; [3]): 13.97% and 19.05% | Population Tubulin-Different-Phenotype (%) (U2OS; [3]): 10.17% and 11.93%
